Marks after values point to notes of the source that are not given here.
What was measured:
SKBR-3 cells [1] = experiment: Cytotoxicity by MTT assay; type: cell-based; conditions: Homo sapiens, SK-BR-3
Summary of the method: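 SKBR-3 cells were grown in McCoy's 5A with 10% FBS, penicillin and streptomycin at 37°C under 5% CO2. Test compound was applied over a dose range in a time-dependent MTT assay. Growth inhibition was expressed as a percentage relative to controls, and IC50 was derived from the dose response.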

SKBR-3 cells [2] = experiment: Apoptosis study by annexin V FITC; type: cell-based, human; conditions: SKBR3 cells, 24 hrs, at respective IC50
Summary of the method: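 SKBR-3 cells seeded at 1×10^5 cells per well in McCoy's medium at 37°C and exposed to test compound for 24 hrs. Cells were then trypsinized, pelleted at 3000 rpm for 3 mins and PBS-washed. They were stained with FITC-annexin V plus propidium iodide, and the apoptotic fraction was quantified by flow cytometry.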

SKBR-3 tumor = experiment: In vivo therapeutic study on tumor-bearing xenograft mice; design: species or system athymic nude mice; conditions: for average tumor volume: three IV doses of DOX 3 mg/kg on alternate days
Summary of the method: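 Athymic nude mice (CAnN.Cg-Foxn, 6 weeks, ~20 g) were inoculated subcutaneously in the left rear flank with 1×10^7 SKBR-3 cells in 200 μL medium. At 100–150 mm3, groups of three received IV saline or test compound, three doses of DOX 3 mg/kg equivalent on alternate days. Tumours were caliper-measured, body weight was monitored, and excised tumours were weighed after sacrifice (mean ± SD, n=3).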

Pharmacokinetic study = type: in vivo, BALB/c mice
SKBR-3 cells [3] = experiment: Cell cycle distribution analysis; type: cell-based, human; conditions: 24 hrs, at respective IC50
Summary of the method: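 After 24 hrs of exposure to test compound (SKBR-3 seeded at 1×10^5 cells per well), cells were collected and washed thrice in sterile PBS pH 7.4. They were fixed in chilled 70% ethanol and stained with propidium iodide (20 µg/mL) for 30 mins. DNA content was acquired over 15,000 events per sample, and phase distribution was compared with untreated control.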

Cardiac toxicity study = type: in vivo, female BALB/c mice; conditions: BALB/c mice
Summary of the method: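 Female BALB/c mice (~25 g, n=3 per group) received three consecutive IV injections totalling […] DOX, given as free drug or drug-equivalent nanoparticles. Controls were untreated/saline and blank nanoparticles. Weight was recorded every 48 hrs, and […] was taken under light anaesthesia 14 days after the last dose. Hearts were then excised and weighed, and SOD was kit-assayed in heart homogenate (ice-cold PBS, 10 mL/g).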

MCF-7 cells = experiment: Cell cycle distribution analysis; type: cell-based, human; conditions: 24 hrs, at respective IC50
[4] = BALB/c, mouse, plasma, iv, 10 mg/kg
[5] = plasma DOX, IV bolus, 10 mg/kg DOX or equivalent, BALB/c mice

- AUC(0-inf) (Pharmacokinetic study; [4]): 2930 ± 205 ng·h/mL
- AUC(0-t) (Pharmacokinetic study; [4]): 2880 ± 199 ng·h/mL
- Cmax (Pharmacokinetic study; [4]): 911 ± 50.5 ng/mL
- MRT inf (Pharmacokinetic study; [4]): 18.2 ± 0.86 h
- MRT last (Pharmacokinetic study; [4]): 16.2 ± 0.99 h
- Tmax (Pharmacokinetic study; [4]): 0.25 ± 0.021 h
- Vd (Pharmacokinetic study; [4]): 61.9 ± 4.8 L/kg
- clearance (Pharmacokinetic study; [4]): 56.7 mL/min/kg
- half-life (Pharmacokinetic study; [4]): 17.9 ± 2.1 h
- AUMCinf (Pharmacokinetic study; [5]): 53,296.5±2600 hrs.hrs.ng/mL
- AUMClast (Pharmacokinetic study; [5]): 46,707.8±2202.6 hrs.hrs.ng/mL
Compound: COc1cccc2c1C(=O)c1c(O)c3c(c(O)c1C2=O)C[C@@](O)(C(=O)CO)C[C@@H]3O[C@H]1C[C@H](N)[C@H](O)[C@H](C)O1 [DOX, (7S, 9S)-7-[(2R, 4S, 5S, 6S)-4-amino-5-hydroxy-6-methyloxan-2-yl]oxy-6,9,11-trihydroxy-9-(2-hydroxyacetyl)-4-methoxy-8,10-dihydro-7H-tetracene-5,12-dione]
- IC50 (SKBR-3 cells [1]): 14.1 µM
- extent of apoptosis (SKBR-3 cells [2]): 19.6%
- Average tumor weights of the excised tumors (SKBR-3 tumor; at the terminal experiment, SKBR-3 tumor, three IV doses of DOX 3 mg/kg): 0.424 ± 0.06 g
- average tumor volume (SKBR-3 tumor; day 15, SKBR-3 tumor): 500 mm^3
- average tumor volume (SKBR-3 tumor; day 25, SKBR-3 tumor): 1790 mm^3
- cell-arrest in S-phase (SKBR-3 cells [3]): 22%
- Heart weight (Cardiac toxicity study; 2 weeks after final dosing): 0.1420 ± 0.025 g
- LV fractional shortening (Cardiac toxicity study; 14 days after last dose): significant decrease
- histopathology of heart sections (Cardiac toxicity study; hematoxylin and eosin staining): Remarkable changes in degradation in cardiac muscle with vacuolization and edema of the cells
- % SOD (Cardiac toxicity study; heart homogenate, 2 weeks after final dosing): 34.02±4.5^a,b %
- cell-arrest in S-phase (MCF-7 cells): 8%
